High-throughput results from PubChem.
mABHD4 FP = ABHD4 inhibitors, primary screen, biochemical, fluorescence polarization, mouse; (Lyso)-N-acylphosphatidylethanolamine lipase (Mus musculus), Q8VD66; purified mABHD4, FP-Rh probe fluorescence polarization; inhibition, % at 8.92 µM; actives 0.54% (n = 370,000); AID 720543, 2013;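 active = inhibition exceeding the mean over every tested compound plus 3 SD, cut at about 30% in these data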;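 note: 0% = plate median of compound wells and 100% = S159A mutant with DMSO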
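Doses – 8.92 µM, single dose · Material – wild-type mouse ABHD4 protein · Replication – single well per compound (singlicate) · Measure – percent inhibition of probe binding, normalized to plate controls · Schedule – 45 min compound pre-incubation plus 60 min probe step, 25 °C · Detection – fluorescence polarization with parallel and perpendicular emission, 525/598 nm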
SIAE primary = human SIAE inhibitors, primary screen, biochemical, fluorescence polarization, FP-Rh probe, 1536-well HTS | Sialate O-acetylesterase (Homo sapiens), Q9HAT2 | SIAE FP-Rh probe binding | inhibition, % at 9.66 µM | actives 0.69% (n = 370,000) | AID 1053197, 2014;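 active = inhibition above a cutoff: mean of compounds within the control limits plus 3 SD of those, cut at about 17% in these data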;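 note: 0% = plate median of compound wells and 100% = probe without SIAE protein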
Target sequence (Q9HAT2 whole entry, looked up): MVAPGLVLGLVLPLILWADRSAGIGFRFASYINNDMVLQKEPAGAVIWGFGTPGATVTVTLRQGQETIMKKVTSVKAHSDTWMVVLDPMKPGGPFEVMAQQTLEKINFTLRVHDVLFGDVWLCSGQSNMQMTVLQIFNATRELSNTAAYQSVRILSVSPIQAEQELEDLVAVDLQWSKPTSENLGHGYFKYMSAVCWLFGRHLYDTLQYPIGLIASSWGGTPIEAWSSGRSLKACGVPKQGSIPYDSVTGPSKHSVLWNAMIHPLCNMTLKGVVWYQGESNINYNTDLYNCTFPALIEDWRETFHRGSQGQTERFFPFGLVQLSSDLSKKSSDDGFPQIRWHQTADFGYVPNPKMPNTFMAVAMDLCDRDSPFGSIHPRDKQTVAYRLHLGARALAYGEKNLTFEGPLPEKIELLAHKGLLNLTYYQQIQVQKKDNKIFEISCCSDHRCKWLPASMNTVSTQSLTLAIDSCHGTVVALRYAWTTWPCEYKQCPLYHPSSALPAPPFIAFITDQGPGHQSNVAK
HTRA1 inh = HTRA1 serine protease inhibitors, primary screen, biochemical, fluorescence polarization, HTS; Q92743; recombinant HTRA1, FP-rhodamine activity-based probe; inhibition, % at 5.96 µM; actives 0.5% (n = 340,000); in the data active = inhibition above about 36%;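 note: 0% = enzyme with DMSO and 100% = wells lacking enzyme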
Tn6 DDE FP = inhibitors of Tn6 peptide binding to fibrin DD(E), primary screen, biochemical, fluorescence polarization, human fibrin, Tn6 probe; Fibrinogen beta chain (Homo sapiens), P02675; Fibrin DD(E) TRITC-Tn6 fluorescence polarization displacement; inhibition, % at 8.3 µM; actives 0.21% (n = 370,000); AID 720509, 2013;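 active = inhibition above a per-campaign cutoff: mean of compounds within control limits plus 3 SD, cut at about 15% in these data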;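 note: 0% = median of all compound wells on the plate and 100% = blocking peptide control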
Tn7 DDE FP = inhibitors of Tn7 peptide binding to fibrin DD(E), primary screen, biochemical, fluorescence polarization, human fibrin, Tn7 probe; Fibrinogen beta chain (Homo sapiens), P02675; FP displacement of FITC-Tn7 peptide from fibrin DD(E); 0% = median of compound wells per plate; inhibition, % at 8.3 µM; actives 0.13% (n = 370,000);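 active = inhibition above the mean of compounds falling within the control limits plus 3 SD of them, cut at about 14% in these data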;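 note: 0% = plate median of compound wells and 100% = 10 µM Aha-Tn7 peptide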
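Test system: human clot-derived fibrin DD(E) complex / Quantity: 2 µM final DD(E) protein / Incubation: 10 min plus 3 h, room temperature / Measured by: fluorescence polarization / Benchmarks: high control of 10 µM Aha-Tn7 peptide / Replicates: singlicate testing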
TCR-CD3 inh = inhibitors of human TCR-CD3 interaction, primary screen, biochemical, fluorescence, TAMRA-labeled TCR probe; T-cell receptor (TCR); inhibition, % at 9.4 µM; actives 0.37% (n = 360,000); AID 651800, 2012;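 note: recombinant mutant TCR 2C K166C tagged with TAMRA read by polarization; 0% = receptor in buffer alone and 100% = receptor with positive control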
BSA TAMRA ctr = compounds interfering with TAMRA-BSA probe, counter-screen for TCR-CD3 interaction inhibitor project, biochemical, fluorescence, TAMRA-labeled BSA; TAMRA-labeled BSA probe fluorescence counterscreen; inhibition, % at 9.4 µM; AID 652035, 2013; shares compounds with TCR-CD3 inh; actives 10% (n = 1,200); in the data active = inhibition above about 23%;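 note: 0% = buffer low control and 100% = reference high control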
TCR-CD3 inh conf = TCR-CD3 interaction inhibitors, retest, confirmation, biochemical, fluorescence, TAMRA-labeled TCR probe; shares compounds with TCR-CD3 inh; TAMRA-labeled TCR probe fluorescence binding assay; inhibition, % at 9.4 µM; actives 48% (n = 1,200)
Tn6 DDE ctr = counter-screen for inhibitors of Tn6 peptide binding to fibrin DD(E). shares compounds with Tn6 DDE FP. TRITC-Tn6 fluorescence polarization displacement; 0% = median of compound wells, not DMSO. inhibition, % at 8.3 µM. actives 2% (n = 680). AID 720621;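 active = inhibition above the mean of test compounds lying between the control limits plus 3 SD of those, cut at about 14% in these data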;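 note: 0% = median of compound wells and 100% = wells with Aha-Tn7 blocking peptide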
DDE Tn6 confirm = inhibitors of Tn6 peptide binding to fibrin DD(E), confirmation, biochemical, fluorescence polarization, human fibrin, Tn6 probe | inhibition, % at 8.3 µM | FP displacement of TRITC-Tn6 peptide from DD(E); 0% = per-plate median of test wells | AID 720631, 2013 | actives 10% (n = 680) | shares compounds with Tn6 DDE FP;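 active = inhibition above the mean of compounds lying within the control limits plus 3 SD, cut at about 16% in these data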;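 note: 100% = high control wells holding a competing inhibitor peptide at 10 µM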
ABHD4 confirm = ABHD4 inhibitors, retest, confirmation, biochemical, fluorescence polarization, mouse; shares compounds with mABHD4 FP; purified mABHD4, FP-Rh probe fluorescence polarization; inhibition, % at 8.92 µM; actives 55% (n = 1,800); AID 720658, 2013;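 active = mean inhibition across replicates above the hit cutoff set in the primary screen, cut at about 30% in these data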;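 note: 0% = wild-type ABHD4 with DMSO and 100% = catalytically dead S159A mutant with DMSO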
Numbers without * were called inactive; nt = no result given. The list is not random: actives were taken first. Their share in the collection is about 1.8%. Cut-off read from the data, not from the text of the source, unless noted: active = inhibition above about 19%; inactive = the rest.

SMILES	mABHD4 FP	SIAE primary	HTRA1 inh	Tn6 DDE FP	Tn7 DDE FP	TCR-CD3 inh	BSA TAMRA ctr	TCR-CD3 inh conf	ABHD4 confirm	others
O=C(Oc1c(CN2CCOCC2)cc(Cl)c2cccnc12)c1ccc(F)cc1	6	4	30	-4	-12	7	nt	nt	nt
COC(=O)[C@]12C[C@H](CC(=O)N3CCN(C(=O)c4ccco4)CC3)C(=O)N(Cc3ccc(Cl)cc3Cl)C1=C[C@H](C1CCCC1)O[C@@H]2C	-5	-5	nt	0	-6	nt	nt	nt	nt
CCCC[C@@H]1C(=O)N2N=Cc3cscc3[C@H]2N2N=Cc3cscc3[C@@H]12	-4	-2	nt	-2	12	nt	nt	nt	nt
O=C1C=CC(=O)c2c(O)c(N3CCN(CCO)CC3)c(Cl)c(O)c21	35*	10	35	40*	-6	63*	10	39*	79*	Tn6 DDE ctr=-4;DDE Tn6 confirm=9
O=C(CSc1nnc(-c2ccco2)c(-c2ccco2)n1)c1ccccc1	46*	10	27	-3	0	35*	-16	19*	17
N#C/C(=C\c1cc(O)c(O)c(O)c1)C(N)=O	38*	0	18	-4	-2	32*	-6	13	20
Cc1c(C)n(CCc2ccccc2)c2ncnc(NN)c12	3	1	0	-2	0	-5	nt	nt	nt
COc1ccccc1NC(=O)O[C@@H]1CC[C@@]23CCCN2C(=O)CCC[C@H]3C1	2	5	nt	1	-3	nt	nt	nt	nt
O=C(N/N=C/c1ccncc1)c1cc([N+](=O)[O-])cc([N+](=O)[O-])c1O	32*	3	34	-5	1	38*	4	48*	36*
O=C(COCc1ccccc1)N1CC[C@H]2[C@H](CCCN2Cc2ccc(F)cc2)C1	1	-1	nt	3	0	nt	nt	nt	nt
[O-][n+]1c2ccccc2[n+]([O-])c2cc(O)ccc21	31*	10	28	16*	-5	21*	10	22*	35*
Cc1ccc(CN2CCC2(C)C(=O)NC(C)C)cc1 (configuration not stated)	-9	-3	nt	1	-2	-4	nt	nt	nt
CC(=O)Nc1cc(-c2ccc(N3CCN(C)CC3)cc2)cn2c(-c3cccc(C(C)=O)c3)cnc12	-8	-4	nt	-10	-2	-6	nt	nt	nt
O=c1c(O)c(-c2cc(O)c(O)c(O)c2)oc2cc(O)cc(O)c12	42*	56*	17	-1	-1	29*	-9	45*	48*
COc1ccc(Br)cc1C=NNC(=O)c1ccncc1	0	-2	nt	2	2	nt	nt	nt	nt
CCC(NC(=O)Nc1ccc(O)cc1)(C(F)(F)F)C(F)(F)F	62*	12	28	13	-8	28*	4	2	28
CCCOc1ccc(/C=N/NC(=S)Nc2ccccc2[N+](=O)[O-])c(O)c1	39*	13	nt	-1	-4	27*	-12	8	36*
Cc1ccc(NC2=CC(=O)C(=O)c3ccccc32)c(C)c1	7	2	15	-3	-1	-5	nt	nt	nt
C/C(=N\NC(=O)COc1cccc(C)c1)c1ccc2ccccc2c1O	49*	-3	13	5	10	28*	-14	16	46*
CCn1c(Cc2cccs2)nnc1SCC(=O)Nc1cccc2ccccc12	6	3	nt	0	4	nt	nt	nt	nt
c1ccc(C2OC3c4cccc5cccc(c45)C3N2c2ccccc2)cc1 (configuration not stated)	48*	2	3	15	2	25*	7	3	-21
Cc1ccccc1NC(=S)N/N=C/c1ccc(O)cc1O	34*	14	35	-5	9	20*	-16	7	11
Cc1ccc(NC(=O)Cc2nnc(SCC(=O)Nc3nncs3)n2C)c(C)c1	7	-2	-3	-2	4	3	nt	nt	nt
O=C1C(=Cc2ccco2)CCC1=Cc1ccco1	31*	12	34	-4	0	45*	-7	17	6
Oc1oc(-c2ccccc2)nc1C=Nc1ccccc1	7	0	0	2	-2	8	nt	nt	nt
SMILES	mABHD4 FP	SIAE primary	HTRA1 inh	Tn6 DDE FP	Tn7 DDE FP	TCR-CD3 inh	BSA TAMRA ctr	TCR-CD3 inh conf	ABHD4 confirm	others
O=[N+]([O-])c1ccc(O)c(/C=N/NC(=S)Nc2ccc(Cl)cc2Cl)c1	35*	14	32	-4	2	23*	-2	33*	27
Cc1ccccc1NC(=O)Cc1nc(COC(=O)c2ccc([N+](=O)[O-])cc2)cs1	25	-4	1	-1	4	4	nt	nt	nt
CCOC(=O)c1[nH]c2ccc(Br)cc2c1NC(=O)CCN1CCOCC1	-12	-3	5	-5	7	-3	nt	nt	nt
COC(=O)C[C@@H]1CC[C@@H]2[C@H](COc3ccc(NC(=O)Nc4c(C)noc4C)cc3C(=O)N2C)O1	5	0	nt	5	-4	nt	nt	nt	nt
O=c1c(O)c(-c2ccccc2)oc2cc(O)cc(O)c12	4	14	17	-1	9	-3	nt	nt	nt
Oc1cc2c(cc1O)[C@H]1c3ccc(O)c(O)c3OC[C@@]1(O)C2	33*	-9	24	12	-3	128*	65*	116*	12
CCN(CC)c1cccc(OCC(=O)N(C)CCC#N)c1	63*	-46	23	88*	6	21*	-70	-25	-53	Tn6 DDE ctr=9;DDE Tn6 confirm=10
